In ChEMBL document CHEMBL2203099, “Identification of a crucial amino acid in the helix position 6.51 of human tachykinin neurokinin 1 and 3 receptors contributing to the insurmountable mode of antagonism by dual NK₁/NK₃ antagonists” (J Med Chem, 2012) one finds EC50 and Ki data, which are given here for one molecule.

pEC50, pKi: −log10 of the molar value. Where a SMILES comes first, the peptide text is derived from it. [ ]: non-standard residue; d: D form. NMeF = CN[C@@H](Cc1ccccc1)C(=O)O

The term pEC50 denotes the negative decadic logarithm of the EC50, by convention in mol/L. A word on the pKi: it is the Ki on a negative log10 scale, so that one unit is a factor of ten.

Assay [1] has as its target T1, Neuromedin-K receptor (Homo sapiens, UniProt P29371).
T1 sequence (P29371 whole entry): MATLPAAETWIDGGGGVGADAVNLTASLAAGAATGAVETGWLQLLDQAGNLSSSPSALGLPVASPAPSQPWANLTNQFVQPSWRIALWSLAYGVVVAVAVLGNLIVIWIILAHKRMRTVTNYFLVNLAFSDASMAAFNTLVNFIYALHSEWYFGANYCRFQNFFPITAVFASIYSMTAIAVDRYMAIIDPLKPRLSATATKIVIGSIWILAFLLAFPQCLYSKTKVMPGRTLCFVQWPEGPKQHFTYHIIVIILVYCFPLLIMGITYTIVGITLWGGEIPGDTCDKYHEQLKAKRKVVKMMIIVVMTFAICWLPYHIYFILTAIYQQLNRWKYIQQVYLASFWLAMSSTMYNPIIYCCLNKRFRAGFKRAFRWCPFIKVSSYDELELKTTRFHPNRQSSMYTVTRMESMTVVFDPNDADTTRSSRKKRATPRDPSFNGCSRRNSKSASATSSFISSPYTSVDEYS
Nature of the assay: Agonist activity at wild type human NK3 receptor expressed in HEK293 cells assessed as [3H]IP accumulation after 45 mins. It counts as functional, cell-based. The gist of the method:
(§1)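 Human NK3 (WT or point mutant) transiently transfected into HEK293 cells and labeled with 5 μCi/mL myo-[³H]inositol. Assay buffer HBSS/20 mM HEPES pH 7.4 with 8 mM LiCl. [MePhe⁷]NKB at 0.01 nM–1 μM for 45 min at 37 °C. Lysis in 20 mM formic acid; [³H]IP captured on yttrium silicate SPA beads. EC50 and Hill slope from a four-parameter fit. Emax given as % of the WT fitted maximum from the same day.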

The target of the next assay is Substance-P receptor (Homo sapiens, UniProt P25103). The assay is described as follows: Binding affinity at human NK1 receptor.
Substance-P receptor, sequence (P25103 whole entry): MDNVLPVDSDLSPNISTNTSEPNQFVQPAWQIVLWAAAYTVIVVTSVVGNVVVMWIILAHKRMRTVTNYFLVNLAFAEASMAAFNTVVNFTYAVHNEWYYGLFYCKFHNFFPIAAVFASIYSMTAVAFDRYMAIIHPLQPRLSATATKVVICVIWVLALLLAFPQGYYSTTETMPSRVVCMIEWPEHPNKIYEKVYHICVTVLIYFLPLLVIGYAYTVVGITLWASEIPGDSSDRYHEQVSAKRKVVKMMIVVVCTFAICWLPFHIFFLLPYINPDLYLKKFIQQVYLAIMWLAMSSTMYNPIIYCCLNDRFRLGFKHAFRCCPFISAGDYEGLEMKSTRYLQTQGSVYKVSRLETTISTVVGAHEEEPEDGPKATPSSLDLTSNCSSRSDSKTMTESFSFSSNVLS
Assay [2] deals with Neuromedin-K receptor (Homo sapiens, UniProt P29371, H316W). The assay is described as follows: Agonist activity at human NK3 H316W mutant expressed in HEK293 cells assessed as [3H]IP accumulation after 45 mins. It counts as functional, cell-based. In short, it runs like this:
as §1

Assay [3] addresses Neuromedin-K receptor (Homo sapiens, UniProt P29371, H316F). Nature of the assay: Agonist activity at human NK3 H316F mutant expressed in HEK293 cells assessed as [3H]IP accumulation after 45 mins. The format is functional, cell-based. In short, it runs like this: as §1
Assay [4] concerns the target Neuromedin-K receptor (Homo sapiens, UniProt P29371, Y247W). Nature of the assay: Agonist activity at human NK3 Y247W mutant expressed in HEK293 cells assessed as [3H]IP accumulation after 45 mins. The format is functional, cell-based. The gist of the method:
as §1

The target of assay [5] is Neuromedin-K receptor (Homo sapiens, UniProt P29371, Y247A). The assay is described as follows: Agonist activity at human NK3 Y247A mutant expressed in HEK293 cells assessed as [3H]IP accumulation after 45 mins. The format is functional, cell-based. In short, it runs like this: as §1
Neuromedin-K receptor (Homo sapiens, UniProt P29371, Y247A), sequence (P29371 whole entry Y247A): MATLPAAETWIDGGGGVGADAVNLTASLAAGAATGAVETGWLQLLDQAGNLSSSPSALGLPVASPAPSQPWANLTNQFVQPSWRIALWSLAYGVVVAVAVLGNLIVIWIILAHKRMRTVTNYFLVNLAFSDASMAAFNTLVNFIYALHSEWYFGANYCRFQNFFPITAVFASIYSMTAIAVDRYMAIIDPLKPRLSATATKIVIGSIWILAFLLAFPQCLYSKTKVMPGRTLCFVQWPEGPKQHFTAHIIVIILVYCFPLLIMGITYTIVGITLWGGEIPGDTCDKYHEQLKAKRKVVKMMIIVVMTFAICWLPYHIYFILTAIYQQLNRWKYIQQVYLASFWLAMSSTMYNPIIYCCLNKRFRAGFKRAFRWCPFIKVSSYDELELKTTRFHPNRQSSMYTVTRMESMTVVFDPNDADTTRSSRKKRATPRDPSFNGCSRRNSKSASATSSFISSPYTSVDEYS
Assay [6] deals with Neuromedin-K receptor (Homo sapiens, UniProt P29371, Y247F). Nature of the assay: Agonist activity at human NK3 Y247F mutant expressed in HEK293 cells assessed as [3H]IP accumulation after 45 mins. It counts as functional, cell-based. The gist of the method:
as §1

Neuromedin-K receptor (Homo sapiens, UniProt P29371, H316W), sequence (P29371 whole entry H316W): as the sequence (P29371 whole entry Y247A) above, with A247Y, H316W counted along it
Neuromedin-K receptor (Homo sapiens, UniProt P29371, H316F), sequence (P29371 whole entry H316F): as the sequence (P29371 whole entry Y247A) above, with A247Y, H316F counted along it
Neuromedin-K receptor (Homo sapiens, UniProt P29371, Y247F), sequence (P29371 whole entry Y247F): as the sequence (P29371 whole entry Y247A) above, with A247F counted along it
Neuromedin-K receptor (Homo sapiens, UniProt P29371, Y247W), sequence (P29371 whole entry Y247W): as the sequence (P29371 whole entry Y247A) above, with A247W counted along it

On to `CSCC[C@H](NC(=O)[C@H](CC(C)C)NC(=O)CNC(=O)[C@H](Cc1ccccc1)N(C)C(=O)[C@H](Cc1ccccc1)NC(=O)[C@H](Cc1ccccc1)NC(=O)[C@H](CC(=O)O)NC(=O)[C@H](Cc1cnc[nH]1)NC(=O)[C@H](CCSC)NC(=O)[C@@H](N)CC(=O)O)C(N)=O` (H-DMHDFF[NMeF]GLM-NH2), for which the values for the pEC50 at Neuromedin-K receptor [1], at Neuromedin-K receptor [2] and at Neuromedin-K receptor [6] were 9.15, 8.46 and 8.65, respectively. The molecule also gave a pKi at Substance-P receptor of under 5.00. For the same molecule, the EC50 entry at Neuromedin-K receptor [3], at Neuromedin-K receptor [4] and on Neuromedin-K receptor [5] was “Not Active” throughout.
